From ChEMBL document CHEMBL4834477, “Synthesis and biological evaluation of novel purinyl quinazolinone derivatives as PI3Kδ-specific inhibitors for the treatment of hematologic malignancies” (Bioorg Med Chem, 2021)

What was measured:
[1] = biological target: Phosphatidylinositol 4,5-bisphosphate 3-kinase catalytic subunit gamma isoform (Homo sapiens, UniProt P48736); assay: Inhibition of recombinant human full length His-tagged p110gamma expressed in baculovirus expression system measured after 60 mins in presence of ATP by ATP-competitive binding assay
Chain of Phosphatidylinositol 4,5-bisphosphate 3-kinase catalytic subunit gamma isoform (P48736 whole entry, canonical isoform): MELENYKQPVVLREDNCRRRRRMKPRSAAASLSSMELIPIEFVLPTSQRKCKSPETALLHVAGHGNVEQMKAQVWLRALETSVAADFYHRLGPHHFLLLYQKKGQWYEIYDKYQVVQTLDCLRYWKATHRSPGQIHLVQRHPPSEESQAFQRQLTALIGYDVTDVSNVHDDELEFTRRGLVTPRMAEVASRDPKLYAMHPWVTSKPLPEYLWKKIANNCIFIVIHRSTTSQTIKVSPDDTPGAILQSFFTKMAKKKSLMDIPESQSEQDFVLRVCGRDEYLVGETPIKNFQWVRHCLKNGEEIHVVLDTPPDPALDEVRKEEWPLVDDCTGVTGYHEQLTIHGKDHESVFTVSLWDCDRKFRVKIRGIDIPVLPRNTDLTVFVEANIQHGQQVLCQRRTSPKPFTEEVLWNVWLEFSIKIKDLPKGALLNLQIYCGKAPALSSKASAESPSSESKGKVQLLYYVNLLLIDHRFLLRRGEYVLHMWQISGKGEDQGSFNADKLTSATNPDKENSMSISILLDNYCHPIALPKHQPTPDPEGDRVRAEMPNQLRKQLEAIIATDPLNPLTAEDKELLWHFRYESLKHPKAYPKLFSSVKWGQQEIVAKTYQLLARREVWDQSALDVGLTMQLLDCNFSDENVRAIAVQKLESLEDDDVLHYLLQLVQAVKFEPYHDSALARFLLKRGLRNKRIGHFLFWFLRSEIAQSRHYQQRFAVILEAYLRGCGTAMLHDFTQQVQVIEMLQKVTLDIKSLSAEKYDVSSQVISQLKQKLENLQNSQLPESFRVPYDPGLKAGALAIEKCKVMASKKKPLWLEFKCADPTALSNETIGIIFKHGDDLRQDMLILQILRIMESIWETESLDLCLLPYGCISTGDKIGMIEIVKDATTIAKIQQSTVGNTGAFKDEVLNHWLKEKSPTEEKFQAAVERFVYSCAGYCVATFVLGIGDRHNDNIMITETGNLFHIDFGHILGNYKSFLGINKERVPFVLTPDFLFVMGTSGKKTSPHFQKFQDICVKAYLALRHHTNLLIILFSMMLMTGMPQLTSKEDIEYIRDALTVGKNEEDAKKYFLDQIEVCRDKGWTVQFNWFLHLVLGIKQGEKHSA
Outline: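 SelectScreen ATP-competitive assay using 10-point titration with 1 μM top final compound concentration. Kinase, substrate and ATP mixed in 30 mM HEPES buffer and reacted 60 min. IC50 taken as the mean of three independent experiments.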

[2] = Cmax in Sprague-Dawley rat at 1 mg/kg, po measured for 24 hrs by LC-MS/MS analysis; format: ADME, organism-based; parameters: route oral, dose 1 mg/kg, time 24 hrs; details: in vivo
Outline: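 Sprague-Dawley rats dosed orally at 1 or 3 mg/kg, three animals per group. Blood sampled at 0.25, 0.5, 1, 2, 4, 8 and 24 h post-dose. Plasma separated by centrifugation, extracted and quantified by LC-MS/MS. PK parameters (Cmax, AUClast, Tmax, t1/2) derived by non-compartmental software.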

[3] = species on record: Homo sapiens; assay: Selectivity ratio of IC50 for recombinant human full length His-tagged p110gamma expressed in baculovirus expression system to IC50 for recombinant human full length His-tagged p110delta/p85alpha expressed in baculovirus expression system
[4] = test system: SU-DHL-5; assay: Antiproliferative activity against human SU-DHL-5 cells assessed as reduction in cell viability at 10 uM by CellTiter-Glo luminescent cell viability assay relative to idelalisib; format: functional
Outline: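 Cells were seeded at 5x10^4 per well and exposed to the compound at a single concentration: 10 μM for SUDHL-5 and 20 μM for MOLT-4. CellTiter-Glo reagent was added 1:1, mixed for 2 min to lyse the cells, and held 10 min at room temperature before reading luminescence. Readings were background-subtracted and normalized to control wells.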

**Q.** Which IC50 [1] does the source give for O=c1c2c(F)cccc2nc([C@@H](Nc2ncnc3nc[nH]c23)C2CC2)n1-c1ccccc1 here?
**A.** The IC50 was 19.1 nM.

**Q.** What about the Cmax [2] of the same compound?
**A.** Its Cmax is 18.3 ng/mL.

**Q.** What does the source list for Cc1cccc2nc([C@@H](Nc3ncnc4nc[nH]c34)C3CC3)n(-c3ccccc3)c(=O)c12?
**A.** Ratio IC50 [3]: 95.5; fold change (FC) [4]: 5
